The source of these data is ChEMBL document CHEMBL1949634, “Synthesis and evaluation of a novel series of indoloisoquinolines as small molecule anti-malarial leads” (Bioorg Med Chem Lett, 2012).

In general, pIC50 refers to the IC50 on a negative log10 scale, so that one unit is a factor of ten.

pIC50: −log10 of the molar value. Activity calls are given as the source filed them. No cut-off for these calls is given here.

One experiment deals with Plasmodium falciparum. Description: Anti-malarial activity against intraerythrocytic ring stage culture of chloroquine-resistant Plasmodium falciparum Dd2 after 48 hrs by lactate dehydrogenase assay. It is filed as functional, organism-based. Conditions: Dd2, 48 h. The method, boiled down: (§1)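 Sorbitol-synchronised ring-stage parasites at 2% haematocrit and 1% parasitaemia, kept at 37 °C in 1% O2/3% CO2/96% N2, were given five-fold drug dilutions from 100 mM DMSO stocks for 48 h. Growth reference wells had no drug, and 0% wells had artemether at 100 nM. LDH was read with Malstat/APAD plus NBT/PES (1 h, dark, room temperature, A650). IC50 came from log dose–response curves of mean growth, n ≥ 6.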
As to `COC[C@H]1Cc2c(n(C)c3ccccc23)[C@@H]2CCCC(=O)N12`, the negative-log IC50 (pIC50) is 4.54. The same measure, in the same setting: to `COC[C@@H]1Cc2c(n(Cc3ccccc3)c3ccccc23)[C@H]2CCCC(=O)N12` belongs 4.49; to `C=C[C@@H]1CC(=O)N2[C@H](COCc3ccccc3)Cc3c(n(Cc4ccccc4)c4ccccc34)[C@H]2C1`, 4.70.

In the case of `O=C1CCC[C@H]2c3c(c4ccccc4n3Cc3ccccc3)C[C@H](CO)N12`, the negative logarithm of the IC50 (pIC50) is 5.30. Turning to `COC[C@H]1Cc2c(n(Cc3ccccc3)c3ccccc23)[C@@H]2CCCC(=O)N12`, the pIC50 was 5.89. Compound `C=CCOC[C@H]1Cc2c(n(CC3CCCCC3)c3ccccc23)[C@@H]2CCCC(=O)N12` gave a pIC50 of 5.05.

Take `C=CCOC[C@H]1Cc2c(n(CC=C)c3ccccc23)[C@@H]2CCCC(=O)N12`: the pIC50 was 4.89. Same read-out and setting: to `C=CCOC[C@H]1Cc2c(n(Cc3ccccc3)c3ccccc23)[C@@H]2CCCC(=O)N12` belongs 5.89; to `C=CCOC[C@H]1Cc2c(n(CC3CCC3)c3ccccc23)[C@@H]2CCCC(=O)N12`, 5.15; to `COC[C@@H]1Cc2c(n(C)c3ccccc23)[C@H]2CCCC(=O)N12`, 4.52. In the case of `O=C1CCC[C@H]2c3c(c4ccccc4n3Cc3ccccc3)C[C@H](COCc3ccccc3)N12`, the pIC50 was 5.46.

As to `O=C1CCC[C@H]2c3[nH]c4ccccc4c3C[C@H](CO)N12`, the pIC50 is 4.25. Compound `C=CCOC[C@H]1Cc2c(n(Cc3ccccc3)c3ccccc23)[C@@H]2C[C@@H](C=C)CC(=O)N12` gave a negative-log IC50 (pIC50) of 5.96. `C=CCOC[C@H]1Cc2c(n(Cc3ccncc3)c3ccccc23)[C@@H]2CCCC(=O)N12`: the pIC50 was 5.68. Still for that read-out and setting: the value for `C=CCOC[C@@H]1Cc2c(n(CC=C)c3ccccc23)[C@H]2CCCC(=O)N12` was 4.80. The compound `COC[C@H]1Cc2c(n(Cc3ccccc3)c3ccccc23)[C@@H]2CCCCN12` gave a pIC50 of 5.48.

With `C=CCOC[C@H]1Cc2c(n(Cc3ccccc3)c3ccccc23)[C@@H]2CC=CC(=O)N12`, the pIC50 was 5.77. The same measure, in the same setting: the value for `C=CCn1c2c(c3ccccc31)C[C@H](CO)N1C(=O)CCC[C@@H]21` was 4.39. Still for that read-out and setting: to `CCCOC[C@H]1Cc2c(n(Cc3ccccc3)c3ccccc23)[C@@H]2CCCC(=O)N12` belongs 5.55.

With `O=C1CCC[C@@H]2c3c(c4ccccc4n3Cc3ccccc3)C[C@@H](COCc3ccccc3)N12`, the pIC50 is 4.92. Still for that read-out and setting: the value for `O=C1C=CC[C@H]2c3c(c4ccccc4n3Cc3ccccc3)C[C@H](COCc3ccccc3)N12` was 5.44.

As for `C=CCOC[C@H]1Cc2c(n(Cc3ccccc3)c3ccccc23)[C@@H]2CCCCN12`, the pIC50 is 5.82. Same read-out and setting: the value for `O=C1CCC[C@H]2c3c(c4ccccc4n3Cc3ccccc3)C[C@H](COCC3CCCCC3)N12` was 4.72; that for `C=CCOC[C@@H]1Cc2c(n(Cc3ccccc3)c3ccccc23)[C@H]2CCCC(=O)N12` was 4.46; that for `C=C[C@H]1CC(=O)N2[C@@H](COCc3ccccc3)Cc3c(n(Cc4ccccc4)c4ccccc34)[C@@H]2C1` was 4.89. With `O=C1CCC[C@@H]2c3[nH]c4ccccc4c3C[C@@H](CO)N12`, the negative-log IC50 (pIC50) was 4.15.

Another experiment concerns Plasmodium falciparum. The experiment is described as follows: Anti-malarial activity against intraerythrocytic ring stage culture of chloroquine-sensitive Plasmodium falciparum 3D7 after 48 hrs by lactate dehydrogenase assay. The class given is functional, organism-based. The conditions noted are these: 3D7, 48 h. The procedure, abridged: as §1
On to `COC[C@H]1Cc2c(n(C)c3ccccc23)[C@@H]2CCCC(=O)N12`, for which the negative-log IC50 (pIC50) was 4.39. Still for that read-out and setting: the value for `COC[C@H]1Cc2c(n(Cc3ccccc3)c3ccccc23)[C@@H]2CCCC(=O)N12` was 5.64.

As for `C=CCOC[C@H]1Cc2c(n(Cc3ccccc3)c3ccccc23)[C@@H]2CCCC(=O)N12`, the pIC50 is 5.77.

Another experiment has as its system Plasmodium falciparum. Description: Anti-malarial activity against Plasmodium falciparum trophozoites assessed as induction of morphological changes at 5 uM. The class given is functional, organism-based.
Settings: not given
`O=C1CCC[C@H]2c3c(c4ccccc4n3Cc3ccccc3)C[C@H](COCc3ccccc3)N12`: the result was Active.

On to `C=CCOC[C@H]1Cc2c(n(Cc3ccccc3)c3ccccc23)[C@@H]2C[C@@H](C=C)CC(=O)N12`, for which the outcome was Active.
